ChEMBL document CHEMBL5058577, “EUbOPEN Chemogenomics Library 2 (Multiplex)” (2022)

System: U2OS
Test: Multiplex assay against U2OS
Format: toxicity, cell-based
Conditions: human
Summary of the method: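 Values for tubulin, mitochondrial-mass and membrane-permeability phenotypes are per cents of cells with healthy nuclei. These cells were identified by CellPathfinder machine-learning gating of live cells that had been stained at seeding with Hoechst33342, BioTracker Green Microtubule Cytoskeleton Dye, MitoTracker Red and Annexin V Alexa Fluor 680 and imaged on a CQ1 microscope at 37°C and 5% CO2 after compound addition. The gating first set Hoechst high-intensity objects apart from normal cells, then split normal cells into healthy, pyknosed or fragmented nuclei, and pyknosed cells into mitotic or apoptotic.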

[1] = 12 h, 1 µM, compound concentration 1 uM, replicate 1
[2] = 12 h, 1 µM, compound concentration 1 uM, replicate 2
[3] = 12 h, 10 µM, compound concentration 10 uM, replicate 1
[4] = 12 h, 10 µM, compound concentration 10 uM, replicate 2
[5] = 24 h, 1 µM, compound concentration 1 uM, replicate 1
[6] = 24 h, 1 µM, compound concentration 1 uM, replicate 2
[7] = 24 h, 10 µM, compound concentration 10 uM, replicate 1
[8] = 24 h, 10 µM, compound concentration 10 uM, replicate 2
[9] = 48 h, 1 µM, compound concentration 1 uM, replicate 1
[10] = 48 h, 1 µM, compound concentration 1 uM, replicate 2
[11] = 48 h, 10 µM, compound concentration 10 uM, replicate 1
[12] = 48 h, 10 µM, compound concentration 10 uM, replicate 2

## Cc1nn(C)c2nc(NNC(=O)Nc3cc(Cl)nc(Cl)c3)cc(C(C)C)c12
[1]
  Population Apoptotic (%): 76%
  Population Fragmented Nuclei (%): 23%
  Population Healthy Nuclei (%): 66%
  Population Hoechst High Intensity Objects (%): 1%
  Population Membrane Permeable-Phenotype (%): 5%
  Population Mitochondria Different-Phenotype (%): 3%
  Population Mitotic Cells (%): 24%
  Population Normal (%): 98%
  Population Pyknosed Nuclei (%): 9%
  Population Tubulin-Different-Phenotype (%): 2%
  Total Cell Count: 268
[2]
  Population Apoptotic (%): 72%
  Population Fragmented Nuclei (%): 14%
  Population Healthy Nuclei (%): 76%
  Population Hoechst High Intensity Objects (%): 2%
  Population Membrane Permeable-Phenotype (%): 10%
  Population Mitochondria Different-Phenotype (%): 7%
  Population Mitotic Cells (%): 27%
  Population Normal (%): 97%
  Population Pyknosed Nuclei (%): 8%
  Population Tubulin-Different-Phenotype (%): 7%
  Total Cell Count: 131
[3]
  Population Apoptotic (%): 77%
  Population Fragmented Nuclei (%): 21%
  Population Healthy Nuclei (%): 56%
  Population Hoechst High Intensity Objects (%): 7%
  Population Membrane Permeable-Phenotype (%): 75%
  Population Mitochondria Different-Phenotype (%): 46%
  Population Mitotic Cells (%): 22%
  Population Normal (%): 92%
  Population Pyknosed Nuclei (%): 21%
  Population Tubulin-Different-Phenotype (%): 80%
  Total Cell Count: 222
[4]
  Population Apoptotic (%): 47%
  Population Fragmented Nuclei (%): 15%
  Population Healthy Nuclei (%): 63%
  Population Hoechst High Intensity Objects (%): 4%
  Population Membrane Permeable-Phenotype (%): 57%
  Population Mitochondria Different-Phenotype (%): 63%
  Population Mitotic Cells (%): 52%
  Population Normal (%): 95%
  Population Tubulin-Different-Phenotype (%): 77%
  Total Cell Count: 104
[5]
  Population Apoptotic (%): 80%
  Population Fragmented Nuclei (%): 20%
  Population Healthy Nuclei (%): 71%
  Population Hoechst High Intensity Objects (%): 0%
  Population Membrane Permeable-Phenotype (%): 4%
  Population Mitochondria Different-Phenotype (%): 2%
  Population Mitotic Cells (%): 19%
  Population Normal (%): 99%
  Population Pyknosed Nuclei (%): 8%
  Population Tubulin-Different-Phenotype (%): 1%
  Total Cell Count: 328
[6]
  Population Apoptotic (%): 93%
  Population Fragmented Nuclei (%): 17%
  Population Healthy Nuclei (%): 73%
  Population Hoechst High Intensity Objects (%): 2%
  Population Membrane Permeable-Phenotype (%): 9%
  Population Mitochondria Different-Phenotype (%): 4%
  Population Mitotic Cells (%): 6%
  Population Normal (%): 97%
  Population Pyknosed Nuclei (%): 9%
  Population Tubulin-Different-Phenotype (%): 4%
  Total Cell Count: 168
[7]
  Population Apoptotic (%): 78%
  Population Fragmented Nuclei (%): 19%
  Population Healthy Nuclei (%): 49%
  Population Hoechst High Intensity Objects (%): 5%
  Population Membrane Permeable-Phenotype (%): 69%
  Population Mitochondria Different-Phenotype (%): 58%
  Population Mitotic Cells (%): 21%
  Population Normal (%): 94%
  Population Pyknosed Nuclei (%): 31%
  Population Tubulin-Different-Phenotype (%): 77%
  Total Cell Count: 218
[8]
  Population Apoptotic (%): 69%
  Population Fragmented Nuclei (%): 16%
  Population Healthy Nuclei (%): 61%
  Population Hoechst High Intensity Objects (%): 2%
  Population Membrane Permeable-Phenotype (%): 42%
  Population Mitochondria Different-Phenotype (%): 51%
  Population Mitotic Cells (%): 30%
  Population Normal (%): 97%
  Population Pyknosed Nuclei (%): 21%
  Population Tubulin-Different-Phenotype (%): 57%
  Total Cell Count: 110
[9]
  Population Apoptotic (%): 88%
  Population Fragmented Nuclei (%): 17%
  Population Healthy Nuclei (%): 75%
  Population Hoechst High Intensity Objects (%): 2%
  Population Membrane Permeable-Phenotype (%): 4%
  Population Mitochondria Different-Phenotype (%): 3%
  Population Mitotic Cells (%): 11%
  Population Normal (%): 97%
  Population Pyknosed Nuclei (%): 7%
  Population Tubulin-Different-Phenotype (%): 2%
  Total Cell Count: 504
[10]
  Population Apoptotic (%): 86%
  Population Fragmented Nuclei (%): 21%
  Population Healthy Nuclei (%): 65%
  Population Hoechst High Intensity Objects (%): 1%
  Population Membrane Permeable-Phenotype (%): 8%
  Population Mitochondria Different-Phenotype (%): 4%
  Population Mitotic Cells (%): 13%
  Population Normal (%): 98%
  Population Pyknosed Nuclei (%): 12%
  Population Tubulin-Different-Phenotype (%): 5%
  Total Cell Count: 247
[11]
  Population Apoptotic (%): 83%
  Population Fragmented Nuclei (%): 24%
  Population Healthy Nuclei (%): 43%
  Population Hoechst High Intensity Objects (%): 9%
  Population Membrane Permeable-Phenotype (%): 51%
  Population Mitochondria Different-Phenotype (%): 46%
  Population Mitotic Cells (%): 16%
  Population Normal (%): 90%
  Population Pyknosed Nuclei (%): 32%
  Population Tubulin-Different-Phenotype (%): 49%
  Total Cell Count: 244
[12]
  Population Apoptotic (%): 80%
  Population Healthy Nuclei (%): 48%
  Population Hoechst High Intensity Objects (%): 6%
  Population Mitochondria Different-Phenotype (%): 63%
  Population Mitotic Cells (%): 20%
  Population Normal (%): 93%
  Population Pyknosed Nuclei (%): 27%
  Population Tubulin-Different-Phenotype (%): 57%
  Total Cell Count: 115
